Results taken from ChEMBL document CHEMBL1139076, “Structural simplification of bioactive natural products with multicomponent synthesis: dihydropyridopyrazole analogues of podophyllotoxin” (2007).

What was measured:
HeLa = test: Cytotoxicity against human HeLa cells assessed as viability at 5 uM after 48 hrs by MTT method relative to control; format: functional; conditions: read-out: Activity
In short: (§1)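 Cells treated 48 h with compound at final 5 µM. Viability was read as mitochondrial dehydrogenase activity by MTT and expressed as % of the 100% DMSO control. Values are mean ± s.d. from two experiments.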

[1] = Cytotoxicity against human MCF7AZ cells assessed as viability at 5 uM after 48 hrs by MTT method relative to control; format: functional; conditions: MCF7/AZ, read-out: Activity; in short: as §1
Jurkat [2] = test: Cytotoxicity against human Jurkat cells assessed as viability at 5 uM after 48 hrs by MTT method relative to control; format: functional; conditions: read-out: Activity; in short: as §1
Jurkat [3] = test: Induction of apoptosis in human Jurkat cells at 5 uM by flow cytometric annexin-V/propidium iodide assay; format: functional, cell-based; conditions: TDE = time-dependent effect
In short: (§2)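 Jurkat cells were treated for 12, 24, 36 or 48 h against a DMSO control. Apoptosis was scored by flow cytometry after annexin-V/propidium iodide staining.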

Jurkat [4] = test: Induction of apoptosis in human Jurkat cells at 5 uM after 48 hrs by flow cytometric annexin-V/propidium iodide assay; format: functional; in short: as §2
[5] = Cytotoxicity against human MCF7AZ cells assessed as viability at 50 uM after 48 hrs by MTT method relative to control; format: functional; conditions: MCF7/AZ, read-out: Activity
In short: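 MCF7-AZ cells were exposed 48 h to compound at final 50 µM. Viability was read as mitochondrial dehydrogenase activity by MTT, relative to DMSO control.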

Jurkat [6] = test: Induction of apoptosis in human Jurkat cells at 50 uM by flow cytometric annexin-V/propidium iodide assay; format: functional, cell-based; conditions: TDE = time-dependent effect
In short: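 Human T-cell leukemia Jurkat cells were exposed to compound alongside a DMSO control and harvested after 12, 24, 36 and 48 hours. Apoptosis was read by flow cytometry after annexin-V and propidium iodide staining.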

Jurkat [7] = test: Induction of apoptosis in human Jurkat cells at 50 uM after 48 hrs by flow cytometric annexin-V/propidium iodide assay; format: functional; in short: as §2

SMILES	viability at 5 µM (HeLa)	viability at 5 µM [1]	viability at 5 µM (Jurkat [2])	Activity (Jurkat [3])	Activity (Jurkat [4])	viability at 50 µM [5]	Activity (Jurkat [6])	Activity (Jurkat [7])
COc1ccc(C2C3=C(COC3=O)Nc3[nH]nc(C)c32)cc1OC (stereo not given)	73%	95%	88%					
Cc1n[nH]c2c1C(c1ccsc1)C1=C(COC1=O)N2 (stereo not given)	98%	100%	82%					
COc1cc([C@@H]2c3cc4c(cc3[C@H](O)[C@H]3COC(=O)[C@H]23)OCO4)cc(OC)c1OC [PODOFILOX]	19%	55%	18%	tde	70%			
COc1cc(C2C3=C(COC3=O)Nc3[nH]nc(C)c32)cc(Br)c1OC(C)=O (stereo not given)	47%	46%	36%					
COc1cc([C@@H]2c3cc4c(cc3[C@@H](O[C@@H]3O[C@@H]5CO[C@@H](C)O[C@H]5[C@H](O)[C@H]3O)[C@H]3COC(=O)[C@H]23)OCO4)cc(OC)c1O [ETOPOSIDE]	91%	76%	75%			57%	tde	70%
Cc1n[nH]c2c1C(c1cccc(Cl)c1)C1=C(COC1=O)N2 (stereo not given)	43%	54%	76%					
C=C(C)[C@@H]1CC=C(C2C3=C(COC3=O)Nc3[nH]nc(C)c32)CC1 (stereo not given in full)	95%	91%	89%					
Cc1n[nH]c2c1C(c1cc(Br)c(O)c(Br)c1)C1=C(COC1=O)N2 (stereo not given)	58%	60%	58%					
Cc1n[nH]c2c1C(c1ccncc1)C1=C(COC1=O)N2 (stereo not given)	94%	100%	92%					
Cc1n[nH]c2c1C(c1ccccc1)C1=C(COC1=O)N2 (stereo not given)	74%	84%	87%					
CSc1ccc(C2C3=C(COC3=O)Nc3[nH]nc(C)c32)cc1 (stereo not given)	45%	95%	87%					
Cc1n[nH]c2c1C(c1ccc(Br)cc1)C1=C(COC1=O)N2 (stereo not given)	62%	92%	90%					
Cc1n[nH]c2c1C(c1ccccc1[N+](=O)[O-])C1=C(COC1=O)N2 (stereo not given)	71%	99%	64%					
Cc1n[nH]c2c1C(c1cccc(F)c1)C1=C(COC1=O)N2 (stereo not given)	99%	76%	84%					
Cc1n[nH]c2c1C(c1ccc(Cl)c(Cl)c1)C1=C(COC1=O)N2 (stereo not given)	88%	56%	71%					
COc1cc2c(cc1OC)[C@@H](c1cc(OC)c(OC)c(OC)c1)C1=C(COC1=O)N2	53%	58%	35%					

SMILES	viability at 5 µM (HeLa)	viability at 5 µM [1]	viability at 5 µM (Jurkat [2])	Activity (Jurkat [3])	Activity (Jurkat [4])	viability at 50 µM [5]	Activity (Jurkat [6])	Activity (Jurkat [7])
Cc1n[nH]c2c1C(c1ccc(OC(F)(F)F)cc1)C1=C(COC1=O)N2 (stereo not given)	97%	84%	97%					
COc1cc(C2C3=C(COC3=O)Nc3[nH]nc(C)c32)cc(OC)c1OC (stereo not given)	50%	58%	47%	tde	70%			
Cc1n[nH]c2c1C(c1ccc(C3C4=C(COC4=O)Nc4[nH]nc(C)c43)cc1)C1=C(COC1=O)N2 (stereo not given)	56%	99%	96%					
Cc1n[nH]c2c1C(c1ccccc1Br)C1=C(COC1=O)N2 (stereo not given)	57%	100%	90%					
Cc1n[nH]c2c1C(c1ccc(N(C)C)c(Br)c1)C1=C(COC1=O)N2 (stereo not given)	55%	59%	34%					
COc1ccc(C2C3=C(COC3=O)Nc3[nH]nc(C)c32)cc1 (stereo not given)	73%	82%	94%					
CCOc1c(Br)cc(C2C3=C(COC3=O)Nc3[nH]nc(C)c32)cc1OC (stereo not given)	52%	49%	28%					
Cc1n[nH]c2c1C(c1cccc(Br)c1)C1=C(COC1=O)N2 (stereo not given)	51%	63%	68%	tde	70%			
Cc1nc2ccccc2nc1C1C2=C(COC2=O)Nc2[nH]nc(C)c21 (stereo not given)	72%	100%	97%					
COc1cc(C2C3=C(COC3=O)Nc3[nH]nc(C)c32)cc([N+](=O)[O-])c1O (stereo not given)	78%	89%	90%					
Cc1n[nH]c2c1C(c1cnn(-c3ccccc3)c1Cl)C1=C(COC1=O)N2 (stereo not given)	58%	100%	94%					
Cc1n[nH]c2c1C(c1c(C)nc3sccn13)C1=C(COC1=O)N2 (stereo not given)	84%	100%	85%					
Cc1n[nH]c2c1C(c1cccnc1)C1=C(COC1=O)N2 (stereo not given)	69%	96%	88%					
COc1cc([C@H]2C3=C(COC3=O)Nc3cc4c(cc32)OCO4)cc(OC)c1OC	54%	52%	54%					
Cc1n[nH]c2c1C(c1cccs1)C1=C(COC1=O)N2 (stereo not given)	82%	98%	74%					
Cc1n[nH]c2c1C(C)C1=C(COC1=O)N2 (stereo not given)	70%	97%	78%					
